# Data taken from ChEMBL document CHEMBL4834402, “Discovery of TAK-981, a First-in-Class Inhibitor of SUMO-Activating Enzyme for the Treatment of Cancer” (J Med Chem, 2021).
# What was measured:
# SUMO-activating enzyme [1] = molecular target: T1, SUMO-activating enzyme (Homo sapiens, UniProt Q9UBT2); assay: Inhibition of SAE in human HCT116 cells assessed as redistribution of SUMO2/3 proteins from nucleus to cytosol preincubated for 2 hrs followed by compound washout and measured immediately by immunofluorescence assay; assay type: cell-based, HCT-116
# Method in brief: (§1)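 Washout format of the SUMO2/3 immunofluorescence assay in HCT116 cells. Cells were exposed to a range of concentrations for 2 h, then washed free of compound.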
# SUMO-activating enzyme [2] = molecular target: T1, SUMO-activating enzyme; assay: Inhibition of SAE in human HCT116 cells assessed as redistribution of SUMO2/3 proteins from nucleus to cytosol preincubated for 2 hrs followed by compound washout and measured after 8 hrs by immunofluorescence assay; assay type: cell-based, HCT-116; method in brief: as §1
# SUMO-activating enzyme [3] = molecular target: T1, SUMO-activating enzyme; assay: Inhibition of recombinant SAE (unknown origin) assessed as reduction in transfer of SUMO1 to UBC9 using SUMO1 as a substrate in presence of ATP at Km concentration by HTRF assay; assay type: protein-complex assay
# Method in brief: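 HTRF transthiolation assay measuring transfer of SUMO1 to UBC9, the E2 for SAE.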
# SUMO-activating enzyme [4] = molecular target: T1, SUMO-activating enzyme; assay: Inhibition of SAE in human HCT116 cells assessed as reduction in redistribution of SUMO2/3 proteins from nucleus to cytosol incubated for 4 hrs by immunofluorescence assay; assay type: cell-based, HCT-116
# Method in brief: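 HCT-116 cells exposed to compound across a concentration range for 4 h, then stained with anti-SUMO2/3 monoclonal antibody. Automated imaging scored the nuclear (inner) to cytoplasmic (outer) SUMO2/3 ratio. IC50 taken from the dose response.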
# [5] = Inhibition of recombinant UAE (unknown origin) in presence of ATP at Km concentration by HTRF assay; parameters: species or system Homo sapiens
# NEDD8 activating enzyme [6] = molecular target: T2, NEDD8 activating enzyme (Homo sapiens, UniProt Q8TBC4); assay: Inhibition of recombinant NAE (unknown origin) in presence of ATP at Km concentration by HTRF assay; assay type: protein-complex assay
# T2 sequence (Q8TBC4 whole entry): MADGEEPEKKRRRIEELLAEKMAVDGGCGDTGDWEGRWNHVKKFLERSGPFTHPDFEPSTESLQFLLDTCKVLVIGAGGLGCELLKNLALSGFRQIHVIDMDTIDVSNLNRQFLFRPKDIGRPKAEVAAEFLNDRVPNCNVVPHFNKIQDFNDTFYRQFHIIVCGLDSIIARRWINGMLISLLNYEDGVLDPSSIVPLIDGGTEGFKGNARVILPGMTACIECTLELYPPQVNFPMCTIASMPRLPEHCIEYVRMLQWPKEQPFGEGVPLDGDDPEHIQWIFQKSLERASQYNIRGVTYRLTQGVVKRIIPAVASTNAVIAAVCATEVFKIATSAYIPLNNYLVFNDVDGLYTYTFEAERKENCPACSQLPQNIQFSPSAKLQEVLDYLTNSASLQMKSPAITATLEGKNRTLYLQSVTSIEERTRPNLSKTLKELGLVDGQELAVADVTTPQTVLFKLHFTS
# T2 sequence (Q13564 whole entry): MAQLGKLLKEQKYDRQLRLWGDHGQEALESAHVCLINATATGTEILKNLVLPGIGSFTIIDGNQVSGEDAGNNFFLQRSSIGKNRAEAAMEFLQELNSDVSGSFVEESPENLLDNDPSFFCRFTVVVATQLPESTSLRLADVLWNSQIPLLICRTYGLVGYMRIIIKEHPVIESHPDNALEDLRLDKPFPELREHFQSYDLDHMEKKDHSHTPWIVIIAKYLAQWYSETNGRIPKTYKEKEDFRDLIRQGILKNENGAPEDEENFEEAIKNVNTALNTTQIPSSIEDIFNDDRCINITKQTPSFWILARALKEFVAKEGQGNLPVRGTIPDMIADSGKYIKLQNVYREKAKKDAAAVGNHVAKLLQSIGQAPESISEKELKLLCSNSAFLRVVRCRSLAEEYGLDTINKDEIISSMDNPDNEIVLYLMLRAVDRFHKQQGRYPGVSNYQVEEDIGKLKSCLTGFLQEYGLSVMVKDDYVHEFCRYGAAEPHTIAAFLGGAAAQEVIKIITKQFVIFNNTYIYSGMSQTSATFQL
# [7] = Inhibition of UAE (unknown origin) using Ub as substrate incubated for 60 mins in presence of ATP and PPi by pyrophosphate exchange assay; parameters: species or system Homo sapiens
# Method in brief: (§2)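 Pyrophosphate exchange assay of E1 activity at 1 mM ATP. Substrates were SUMO1 or SUMO2 for SAE, Ub for UAE and Nedd-8 for NAE.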
# SUMO-activating enzyme [8] = molecular target: T1, SUMO-activating enzyme; assay: Inhibition of SAE in human HCT116 cells assessed as reduction in conjugation of SUMO proteins to UBC9 by Western blot analysis; assay type: cell-based, HCT-116
# Method in brief: (§3)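 HCT116 cells, quantitative Western blot of E2–UBL conjugates. Read-outs were SUMO–UBC9 for SAE, ubiquitin–[…] for UAE and Nedd-8–[…] for NAE.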
# NEDD8 activating enzyme [9] = molecular target: T2, NEDD8 activating enzyme; assay: Inhibition of NAE in human HCT116 cells assessed as reduction in conjugation of Nedd8 […] by Western blot analysis; assay type: cell-based, HCT-116; method in brief: as §3
# NEDD8 activating enzyme [10] = molecular target: T2, NEDD8 activating enzyme; assay: Inhibition of NAE (unknown origin) using Nedd-8 as substrate incubated for 60 mins in presence of ATP and PPi by pyrophosphate exchange assay; assay type: protein-complex assay; method in brief: as §2
# SUMO-activating enzyme [11] = molecular target: T1, SUMO-activating enzyme; assay: Inhibition of SAE (unknown origin) using SUMO1 as substrate incubated for 60 mins in presence of ATP and PPi by pyrophosphate exchange assay; assay type: protein-complex assay; method in brief: as §2
# SUMO-activating enzyme [12] = molecular target: T1, SUMO-activating enzyme; assay: Inhibition of SAE (unknown origin) using SUMO2 as substrate incubated for 60 mins in presence of ATP and PPi by pyrophosphate exchange assay; assay type: protein-complex assay; method in brief: as §2
# T1 sequence (Q9UBE0 whole entry): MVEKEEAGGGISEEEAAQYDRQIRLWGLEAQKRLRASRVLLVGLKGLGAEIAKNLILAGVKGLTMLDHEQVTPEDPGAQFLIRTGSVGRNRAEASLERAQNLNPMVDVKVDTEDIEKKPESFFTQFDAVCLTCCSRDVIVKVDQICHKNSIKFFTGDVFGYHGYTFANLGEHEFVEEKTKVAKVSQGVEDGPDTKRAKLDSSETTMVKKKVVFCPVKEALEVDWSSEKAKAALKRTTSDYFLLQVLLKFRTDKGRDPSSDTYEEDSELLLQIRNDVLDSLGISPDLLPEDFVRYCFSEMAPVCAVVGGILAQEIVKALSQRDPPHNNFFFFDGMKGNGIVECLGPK
# T1 sequence (Q9UBT2 whole entry): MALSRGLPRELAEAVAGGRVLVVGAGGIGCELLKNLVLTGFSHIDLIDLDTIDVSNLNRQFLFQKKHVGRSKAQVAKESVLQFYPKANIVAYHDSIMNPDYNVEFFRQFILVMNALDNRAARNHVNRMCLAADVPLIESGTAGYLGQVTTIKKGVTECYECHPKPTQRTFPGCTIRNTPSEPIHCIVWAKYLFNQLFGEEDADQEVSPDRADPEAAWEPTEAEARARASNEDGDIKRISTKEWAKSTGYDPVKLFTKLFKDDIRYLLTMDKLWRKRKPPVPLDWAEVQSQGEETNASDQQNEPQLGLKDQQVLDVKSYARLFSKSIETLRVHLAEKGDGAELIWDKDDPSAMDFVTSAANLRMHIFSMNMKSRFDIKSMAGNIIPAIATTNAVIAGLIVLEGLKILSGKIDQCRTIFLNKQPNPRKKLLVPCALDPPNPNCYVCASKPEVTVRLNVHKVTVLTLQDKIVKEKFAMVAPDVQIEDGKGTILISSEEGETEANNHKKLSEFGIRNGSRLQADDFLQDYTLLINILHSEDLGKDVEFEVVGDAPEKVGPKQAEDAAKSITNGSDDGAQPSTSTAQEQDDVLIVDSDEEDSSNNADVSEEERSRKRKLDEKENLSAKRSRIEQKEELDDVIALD
IC50 [5] [nM],IC50 (NEDD8 activating enzyme [6]) [nM],IC50 [7] [nM],IC50 (NEDD8 activating enzyme [9]) [nM],IC50 (NEDD8 activating enzyme [10]) [nM],SMILES,IC50 (SUMO-activating enzyme [1]) [nM],IC50 (SUMO-activating enzyme [2]) [nM],IC50 (SUMO-activating enzyme [3]) [nM],IC50 (SUMO-activating enzyme [4]) [nM],IC50 (SUMO-activating enzyme [8]) [nM],IC50 (SUMO-activating enzyme [11]) [nM],IC50 (SUMO-activating enzyme [12]) [nM]
> 1000,450,–,–,–,NS(=O)(=O)OC[C@H]1C[C@@H](Nc2ncncc2C(=O)c2cc(C3OCCc4ccc(Cl)cc43)cs2)C[C@@H]1O (some centres undefined),7,22,0.5,8,–,–,–
> 1000,> 1000,–,–,–,NS(=O)(=O)OC[C@H]1C[C@@H](Nc2ncncc2C(=O)c2cc(C3NCCc4ccc(Cl)cc43)c(Cl)s2)C[C@@H]1O (some centres undefined),9,17,0.4,7,–,–,–
–,216,–,–,–,NS(=O)(=O)OC[C@H]1C[C@@H](Nc2ncncc2C(=O)c2cc(C(O)c3cccc(Cl)c3)cs2)C[C@@H]1O (stereo in doubt; 31),43,955,0.2,55,–,–,–
> 1000,32,–,–,–,Cc1sc(C(=O)c2cncnc2N[C@@H]2C[C@H](COS(N)(=O)=O)[C@@H](O)C2)cc1Cc1cccc(Cl)c1,66,403,1.2,19,–,–,–
> 1000,340,–,–,–,NS(=O)(=O)OC[C@H]1C[C@@H](Nc2ncncc2C(=O)c2cc(C(O)c3cccc(Cl)n3)c(Cl)s2)C[C@@H]1O (some centres undefined),16,142,0.2,14,–,–,–
> 1000,> 1000,–,–,–,NS(=O)(=O)OC[C@H]1C[C@@H](Nc2ncncc2C(=O)c2cc(C3NCCc4ccccc43)cs2)C[C@@H]1O (some centres undefined),365,503,1,78,–,–,–
–,> 1000,–,–,–,NC(c1cccc(Cl)c1)c1csc(C(=O)c2cncnc2N[C@@H]2C[C@H](COS(N)(=O)=O)[C@@H](O)C2)c1 (stereo in doubt; 33),83,499,0.7,50,–,–,–
> 1000,190,> 1000,> 5000,2600,NS(=O)(=O)OC[C@H]1C[C@@H](Nc2ncncc2C(=O)c2ccn(Cc3ccccc3)n2)C[C@@H]1O,–,–,2,71,13,11,69
> 1000,861,–,–,–,NC(c1cccc(Cl)c1)c1cc(C(=O)c2cncnc2N[C@@H]2C[C@H](COS(N)(=O)=O)[C@@H](O)C2)sc1Cl (some centres undefined),17,39,0.4,10,–,–,–
> 1000,> 1000,–,–,–,NS(=O)(=O)OC[C@H]1C[C@@H](Nc2ncncc2C(=O)c2cc(C3OCCc4ccc(Cl)cc43)c(Cl)s2)C[C@@H]1O (some centres undefined),10,14,1,8,–,–,–
> 1000,64,–,–,–,Cc1sc(C(=O)c2cncnc2N[C@@H]2C[C@H](COS(N)(=O)=O)[C@@H](O)C2)cc1C(O)c1cccc(Cl)c1 (some centres undefined),8,21,0.3,6,–,–,–
> 1000,102,–,–,–,Cc1sc(C(=O)c2cncnc2N[C@@H]2C[C@H](COS(N)(=O)=O)[C@@H](O)C2)cc1C1OCCc2ccccc21 (some centres undefined),4,14,0.3,6,–,–,–
> 1000,341,–,–,–,NS(=O)(=O)OC[C@H]1C[C@@H](Nc2ncncc2C(=O)c2cc(C(O)c3cccc(Cl)c3)c(Cl)s2)C[C@@H]1O (some centres undefined),17,70,0.3,9,–,–,–
> 1000,> 1000,–,–,–,CC(N)(c1cccc(Cl)c1)c1csc(C(=O)c2cncnc2N[C@@H]2C[C@H](COS(N)(=O)=O)[C@@H](O)C2)c1 (some centres undefined),29,101,0.3,16,–,–,–
> 1000,235,–,–,–,Cc1sc(C(=O)c2cncnc2N[C@@H]2C[C@H](COS(N)(=O)=O)[C@@H](O)C2)cc1C(N)c1cccc(Cl)c1 (some centres undefined),19,38,0.2,16,–,–,–
616,31,–,–,–,CC(O)(c1csc(C(=O)c2cncnc2N[C@@H]2C[C@H](COS(N)(=O)=O)[C@@H](O)[C@H]2O)c1)c1cccc(Br)n1 (some centres undefined),251,361,0.1,47,–,–,–
> 1000,114,–,–,–,NS(=O)(=O)OC[C@H]1C[C@@H](Nc2ncncc2C(=O)c2cc(C(O)c3cccc(Cl)c3)cs2)C[C@@H]1O (stereo in doubt; 30),1210,> 10000,1,660,–,–,–
> 1000,> 1000,–,–,–,NS(=O)(=O)OC[C@H]1C[C@@H](Nc2ncncc2C(=O)c2cc(C3NCCc4ccc(Cl)cc43)cs2)C[C@@H]1O (some centres undefined),167,142,0.8,27,–,–,–
> 1000,681,–,–,–,NS(=O)(=O)OC[C@H]1C[C@@H](Nc2ncncc2C(=O)c2cc(Cc3cccc(Cl)c3)c(Cl)s2)C[C@@H]1O,184,1400,3.6,108,–,–,–
> 1000,203,–,–,–,Cc1sc(C(=O)c2cncnc2N[C@@H]2C[C@H](COS(N)(=O)=O)[C@@H](O)C2)cc1C1OCCc2ccc(Cl)nc21 (some centres undefined),18,89,0.1,20,–,–,–
> 1000,343,–,–,–,CC(O)(c1cccc(Cl)c1)c1csc(C(=O)c2cncnc2N[C@@H]2C[C@H](COS(N)(=O)=O)[C@@H](O)C2)c1 (some centres undefined),19,233,0.2,12,–,–,–
> 1000,198,–,–,–,NS(=O)(=O)OC[C@H]1C[C@@H](Nc2ncncc2C(=O)c2cc([C@@H]3OCCc4ccccc43)cs2)C[C@@H]1O,5,39,0.4,4,–,–,–
